Measured values published in ChEMBL document CHEMBL1806413, “New C-23 modified of silybin and 2,3-dehydrosilybin: synthesis and preliminary evaluation of antioxidant properties” (Bioorg Med Chem Lett, 2011).
Calls of active or inactive are those of the source. The rule behind the calls is not given here.

Key:
Rat1 [1] = test: Antioxidant activity in rat immortalized Rat1 cells assessed as inhibition of hydrogen peroxide-induced reactive oxygen species production by measuring conversion of 2',7'-dichlorofluorescin diacetate into 2',7'-dichlorofluorescein at 30 uM treated 48 hrs before H2O2 challenge measured after 15 mins by fluorescence assay; format: functional, cell-based
Procedure, shortened: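 Immortalized rat fibroblasts pre-treated 48 h with compound (30 μM), then exposed to 100 μM H2O2 for 15 min; intracellular ROS read as DCF fluorescence from DCFH-DA oxidation. Basal (no H2O2) levels also measured. Values expressed as % of fluorescence in untreated control cells (set at 100).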

Rat1 [2] = test: Cytotoxicity against rat immortalized Rat1 cells assessed as reduction of cell viability at 30 uM after 48 hrs by MTT assay; format: cell-based; details: rat1, 48 h
Procedure, shortened: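 Exponentially growing rat fibroblasts given compound at 30 μM; viability assessed by MTT test after 48 h.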

Rat1 [3] = test: Cytotoxicity against rat immortalized Rat1 cells after 48 hrs by MTT assay; format: cell-based; details: for IC50: Rattus norvegicus, Rat1, 48 h; for Activity: rat, rat1, 48 h

With `COc1cc(C2Oc3cc(-c4oc5cc(O)cc(O)c5c(=O)c4O)ccc3OC2CO)ccc1O` (mixture of isomers) [DEHYDROSILYLBIN] the inhibition (Rat1 [1]) was “Active”, the Activity (Rat1 [2]) was “Non-toxic” and the IC50 (Rat1 [3]) was 155 µM. For the same compound, the Activity (Rat1 [3]) was “Dose-dependent effect”.

For `COc1cc(C2Oc3cc([C@H]4Oc5cc(O)cc(O)c5C(=O)[C@@H]4O)ccc3OC2CO)ccc1O` (mixture of isomers) [SILIBININ], the inhibition (Rat1 [1]) was “Active”, the Activity (Rat1 [2]) was “Non-toxic” and the IC50 (Rat1 [3]) was 162 µM. For the same compound, the Activity (Rat1 [3]) was “Dose-dependent effect”.
